Data published in ChEMBL document CHEMBL1157150, “Synthesis, structure and antibacterial activity of novel 1-(5-substituted-3-substituted-4,5-dihydropyrazol-1-yl)ethanone oxime ester derivatives” (Bioorg Med Chem, 2008).
Converted amounts (≈) assume the structure as drawn. The source made the active and inactive calls. The calls are words filed in the database; no cut-off is given here.

Legend:
Bacillus subtilis = assay: microbe, parasite or virus in culture; assay type: functional; conditions: ATCC 6633
Escherichia coli = assay: Antibacterial activity against Escherichia coli ATCC 35218; assay type: functional
Pseudomonas fluorescens = assay: Antibacterial activity against Pseudomonas fluorescens ATCC 13525; assay type: functional
Staphylococcus aureus = assay: Antibacterial activity against Staphylococcus aureus ATCC 6538; assay type: functional
Pseudomonas aeruginosa = assay: Antibacterial activity against Pseudomonas aeruginosa ATCC 13525; assay type: functional, organism-based
Summary of the method: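 Broth microdilution in MH medium with an inoculum of about 10⁵ cfu/mL. Compounds were serially diluted from a DMSO stock and incubated 24 h at 37 °C. MIC was read visually, then confirmed colorimetrically: MTT (2 mg/mL in PBS, pH 7.4) was added for 4–5 h at room temperature, the dye was extracted with isopropanol/5% 1 mol/L HCl for 12 h, and OD was read at 550 nm.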

[1] = Inhibition of Escherichia coli DNA gyrase supercoiling activity

SMILES	MIC (Bacillus subtilis) [µg/mL]	MIC (Escherichia coli) [µg/mL]	MIC (Pseudomonas fluorescens) [µg/mL]	MIC (Staphylococcus aureus) [µg/mL]	Activity (Pseudomonas aeruginosa)	IC50 [1] [µg/mL]
CC1=NN(/C(C)=N\OC(=O)c2cccnc2)C(c2ccc(OCc3ccc(F)cc3)cc2)C1 (configuration not stated)	6.25 (≈ 14 µM)	6.25 (≈ 14 µM)	12.5 (≈ 28 µM)	6.25 (≈ 14 µM)	Active	4 (≈ 8.96 µM)
C/C(=N/OC(=O)c1ccco1)N1N=C(c2ccc(Cl)cc2Cl)CC1c1ccc(C(F)(F)F)cc1 (configuration not stated)	1.56 (≈ 3.06 µM)	3.12 (≈ 6.12 µM)	1.56 (≈ 3.06 µM)	3.12 (≈ 6.12 µM)	Active	8 (≈ 15.7 µM)
